The values that follow come from publication PMC6021137 (Clinical cancer research : an official journal of the …, 2013).

Where “and” joins values, the source holds several entries; their conditions need not be identical. Equal values may be shown once.

For experiment [1], the system named is clinical prostate cancers ex vivo in organ explant cultures. The experiment in a line: Ex vivo organ explant cultures of clinical PCs. In kind it is cell-based, human.
A further experiment concerns CWR22Pc xenograft tumors. The experiment in a line: CWR22Pc xenograft tumor growth. The class given is in vivo.
The subject of experiment [2] is CWR22Pc cells. Description: Cell viability assay. The following applies: Homo sapiens, 72 h, read-out: GI50 (number of viable cells decreased by 50%). In kind it is cell-based.
For experiment [3], the system named is Stat5a/b nuclear translocation. Description: Nuclear translocation of Stat5a/b, immunofluorescence in PC-3 cells. The settings on record: 200 nM AZD1480 for 2 h, 10 nM hPrl 20 min. The class given is cell-based, human.
Experiment [4] has as its target T1, Stat5b (Homo sapiens, UniProt O60674). Description: Stat5b phosphorylation, immunoprecipitation/immunoblotting, CWR22Pc cells. The class given is cell-based.
In experiment [5] the test system is CWR22Rv1 cells. Description: Caspase-3 activation assay. The class given is cell-based, human. The settings on record: 800 nM, 72 h.
The test system of a further experiment is PC-3. Description: Cell viability assay. The following applies: Homo sapiens, PC-3, 72 h. In kind it is cell-based.
The test system of experiment [6] is CWR22Pc cells. The experiment in a line: Cell cycle analysis. The class given is cell-based, human. The settings on record: CWR22Pc, 24, 48 and 72 h.
Experiment [7] concerns CWR22Rv1 tumor xenografts (orthotopic). The experiment in a line: Orthotopic CWR22Rv1 xenograft tumor growth. The class given is in vivo, SCID mice. The following applies: oral gavage. Put shortly:
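Luciferase-tagged CWR22Rv1 cells were implanted orthotopically into the prostates of male CB-17 SCID mice. Mice received test compound at 10 or 30 mg/kg, or vehicle (0.1% Tween 80/0.5% methylcellulose), daily by oral gavage. […]. Growth suppression was assessed at end of treatment versus vehicle.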

The target in experiment [8] is T2, Stat5a (Homo sapiens, UniProt O60674). Description: Stat5a phosphorylation, immunoprecipitation/immunoblotting, CWR22Rv1 cells. The following applies: read-out: IC50, inhibition of constitutive activation of Stat5a; exponentially growing CWR22Rv1 cells. In kind it is cell-based.
The next experiment deals with Stat5a/b dimerization. The experiment in a line: Stat5a/b dimerization by co-immunoprecipitation in PC-3 cells. The class given is cell-based, human. The settings on record: 2 h pre-treatment, 10 nM hPrl.
The test system of the next experiment is DU145. Description: Cell viability assay. In kind it is cell-based. The settings on record: Homo sapiens, DU-145, 72 h.
Experiment [9] has as its system CWR22Pc cells. The experiment in a line: Caspase-3 activation assay. The class given is cell-based, human. The settings on record: 800 nM, 48 h.
Experiment [10] concerns CWR22Rv1 cells. Description: Cell viability assay. In kind it is cell-based. The following applies: Homo sapiens, CWR22Rv1, 72 h, read-out: GI50 (number of viable cells decreased by 50%).
Experiment [11] concerns CWR22Rv1 tumor xenografts (s.c.). Description: Subcutaneous CWR22Rv1 xenograft tumor growth. The settings on record: for suppression of s.c. tumor growth at end of treatment: oral gavage. The class given is in vivo, SCID mice.
Experiment [12] has as its target T2, Stat5a. The experiment in a line: Stat5a phosphorylation, immunoprecipitation/immunoblotting, CWR22Pc cells. The settings on record: read-out: IC50, inhibition of constitutive activation of Stat5a; exponentially growing CWR22Pc cells. In kind it is cell-based.
Experiment [13] deals with normal prostate epithelial cells (RC165N). The experiment in a line: Cell viability assay. In kind it is cell-based. The following applies: Homo sapiens, 72 h.
For experiment [14], the target named is T1, Stat5b. The experiment in a line: Stat5b phosphorylation, immunoprecipitation/immunoblotting, CWR22Rv1 cells. The class given is cell-based.
Where [15] appears, read: tumors harvested at end of treatment.

T1 sequence (O60674 whole entry): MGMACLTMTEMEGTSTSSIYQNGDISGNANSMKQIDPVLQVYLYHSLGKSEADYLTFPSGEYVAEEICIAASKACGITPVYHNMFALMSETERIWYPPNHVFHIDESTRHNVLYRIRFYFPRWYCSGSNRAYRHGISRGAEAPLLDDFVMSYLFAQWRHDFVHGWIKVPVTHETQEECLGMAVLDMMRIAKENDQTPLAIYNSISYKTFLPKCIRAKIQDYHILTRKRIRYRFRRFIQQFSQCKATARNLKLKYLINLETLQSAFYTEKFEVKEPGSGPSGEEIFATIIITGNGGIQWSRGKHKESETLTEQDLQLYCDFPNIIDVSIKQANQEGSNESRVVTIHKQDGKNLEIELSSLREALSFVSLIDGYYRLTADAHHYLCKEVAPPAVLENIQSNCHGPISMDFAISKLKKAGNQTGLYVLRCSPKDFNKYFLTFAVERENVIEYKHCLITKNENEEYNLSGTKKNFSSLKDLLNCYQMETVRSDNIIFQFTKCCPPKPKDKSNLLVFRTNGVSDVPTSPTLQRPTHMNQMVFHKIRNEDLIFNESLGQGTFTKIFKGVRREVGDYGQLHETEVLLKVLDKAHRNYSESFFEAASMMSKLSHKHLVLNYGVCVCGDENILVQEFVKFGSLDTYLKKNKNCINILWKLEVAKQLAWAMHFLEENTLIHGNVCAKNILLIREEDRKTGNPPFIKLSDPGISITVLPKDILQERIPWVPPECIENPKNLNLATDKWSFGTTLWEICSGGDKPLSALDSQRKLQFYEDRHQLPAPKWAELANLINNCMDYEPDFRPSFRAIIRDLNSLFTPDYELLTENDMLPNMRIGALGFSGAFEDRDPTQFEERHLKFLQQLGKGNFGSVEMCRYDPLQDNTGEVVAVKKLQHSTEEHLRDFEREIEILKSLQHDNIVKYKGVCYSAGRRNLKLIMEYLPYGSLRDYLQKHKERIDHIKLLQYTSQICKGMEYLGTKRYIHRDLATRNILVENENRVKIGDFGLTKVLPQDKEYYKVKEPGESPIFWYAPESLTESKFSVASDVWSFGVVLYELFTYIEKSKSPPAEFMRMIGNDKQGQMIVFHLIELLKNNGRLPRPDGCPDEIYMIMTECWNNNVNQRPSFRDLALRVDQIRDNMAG
T2 sequence (O60674 whole entry): as above

On to `Cc1cc(Nc2nc(N[C@@H](C)c3ncc(F)cn3)ncc2Cl)n[nH]1` [AZD1480, 5-Chloro-N(2)-[(1S)-1-(5-fluoropyrimidin-2-yl)ethyl]-N(4)-(5-methyl-1H-pyrazol-3-yl)pyrimidine-2,4-diamine], for which, in [1] (9 responsive PCs, both AZD1480 treatment groups), the “nuclear Stat5a/b levels in explants” value is listed as “significantly decreased”. Moreover, the “clinical PCs not responding (non-responders)” value in experiment [1] (7 days culture) was 3 of the 12 and 3. Besides, the “clinical PCs responding by loss of viable epithelium (responders)” value in experiment [1] (7 days culture) was “Nine of 12”. Besides, the “concentration from which extensive loss of viable epithelium starts” value in experiment [1] (responders, 7 days culture) stood at 25 µM. Also, in the experiment on CWR22Pc xenograft tumors (30 mg/kg daily oral, 21 days from day 12), the “inhibition of primary CWR22Pc tumor growth (TW 1)” value was 73%. For the same molecule, the “emergence of CR CWR22Pc tumors (TW 2)” value in the experiment with CWR22Pc xenograft tumors (30 mg/kg daily oral, from day 13 after androgen deprivation) is given as “significantly blocked”. For the same molecule, the “growth of established CR CWR22Pc tumors (TW 3)” value in the experiment with CWR22Pc xenograft tumors (30 mg/kg daily oral, from day 23 after androgen deprivation) is “significantly blocked”. Also, the “overall survival of tumor-bearing mice” value in the experiment with CWR22Pc xenograft tumors (TWs 2 and 3, vs docetaxel-treated mice) was “better overall survival”. The “levels of full-length AR, AR splice variants and tissue PSA in tumor lysates” value in the experiment on CWR22Pc xenograft tumors (immunoblotting, TWs 1, 2 and 3) was “did not affect”. The “nuclear Stat5a/b levels in CWR22Pc tumors (IHC)” value (from here on “nuclear Stat5a/b levels … (IHC)”) with CWR22Pc xenograft tumors (setting [15]) is “decreased nuclear Stat5a/b levels in all TWs significantly”. Besides, in the experiment with CWR22Pc xenograft tumors (tumors harvested at end of treatment, all TWs), the “fraction of viable tumor cells in CWR22Pc tumors” value is on record as “reduced the fraction of viable tumor cells in all TWs”. Besides, the GI50 in the experiment with CWR22Pc cells [2] amounted to 482 nM; in the experiment with PC-3, 1760 nM; with DU145 it was 3520 nM; in the experiment on CWR22Rv1 cells [10], 438 nM; in experiment [13], 2080 nM. Further, the “ligand-induced nuclear translocation of Stat5a/b” value in [3] is given as “no ligand-induced nuclear immunostaining of Stat5a/b”. The IC50 amounted to 70 nM at Stat5b [4] (read-out: IC50 for Prl-induced Stat5b phosphorylation, serum-starved CWR22Pc cells, 10 nM hPrl); 65 nM on Stat5b [4] (read-out: IC50 for Stat5b phosphorylation (constitutive), exponentially growing CWR22Pc cells); 16 nM at Stat5a [8]; 7 nM on Stat5a [12]; 48 nM at Stat5b [14] (read-out: IC50 for Prl-induced Stat5b phosphorylation, serum-starved CWR22Rv1 cells, 10 nM hPrl); 65 nM at Stat5b [14] (read-out: IC50 for Stat5b phosphorylation (constitutive), exponentially growing CWR22Rv1 cells). Moreover, the “increase in caspase-3 activation” value with CWR22Rv1 cells [5] turned out to be 200%; in the experiment on CWR22Pc cells [9], 150%. Besides, in the experiment on CWR22Pc cells [6], the “cell cycle distribution: G1, G2-M and dead cells (sub G1)” value is “fraction of dead cells (sub G1) was increased at all time points”. The “suppression of orthotopic tumor growth” value in experiment [7] (10 mg/kg daily) was determined as 6%; in experiment [7] (30 mg/kg daily), 54%. In the experiment with Stat5a/b dimerization, the “hPrl-induced Stat5a/b dimerization” value is listed as “potently inhibited”. Also, the “suppression of s.c. tumor growth at end of treatment” value in experiment [11] (10 mg/kg daily) stood at 52%; in [11] (30 mg/kg daily) it was 72%. Moreover, the “Stat5a/b phosphorylation in s.c. xenograft tumor lysates” value in experiment [11] (2 h following 30 mg/kg) is reported as “significant inhibition of Stat5a/b phosphorylation”. In addition, in experiment [11] (tumors harvested after 11 days of drug treatment), the “decrease in nuclear Stat5a/b in tumor tissues relative to control (IHC)” value is given as 70%.

With `CC(O)(CS(=O)(=O)c1ccc(F)cc1)C(=O)Nc1ccc(C#N)c(C(F)(F)F)c1` (stereo not drawn) [bicalutamide, reference compound], in the experiment with CWR22Pc xenograft tumors (50 mg/kg daily oral, 21 days from day 12), the “suppression of primary CWR22Pc tumor growth (TW 1)” value turned out to be 30%. The “nuclear Stat5a/b levels … (IHC)” value with CWR22Pc xenograft tumors (setting [15]) is “no effect”.

In the case of `CC(=O)O[C@@]12CO[C@@H]1C[C@H](O)[C@@]1(C)C(=O)[C@H](O)C3=C(C)[C@@H](OC(=O)[C@H](O)[C@@H](NC(=O)OC(C)(C)C)c4ccccc4)C[C@@](O)([C@@H](OC(=O)c4ccccc4)[C@H]21)C3(C)C` [docetaxel, reference compound], the “nuclear Stat5a/b levels … (IHC)” value with CWR22Pc xenograft tumors (setting [15]) is “no effect”.
